A short description of test [1]: Selectivity ratio of IC50 for equine serum butyrylcholinesterase to IC50 for Electrophorus electricus acetylcholinesterase.
Another test addresses Acetylcholinesterase (Electrophorus electricus, UniProt O42275). In words: Inhibition of Electrophorus electricus acetylcholinesterase using acetylthiocholine iodide as substrate preincubated for 15 mins followed by substrate addition measured for 30 mins by Ellman's method. (DTNB colorimetry detects thiols as they appear.)
For the next test, the target named is Cholinesterase (Equus caballus, UniProt P81908). The test can be described thus: Inhibition of equine serum butyrylcholinesterase using S-butyrylthiocholine chloride as substrate preincubated for 15 mins followed by substrate addition measured for 30 mins by Ellman's method. In short, it runs like this:
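Modified Ellman assay in 0.1 M sodium phosphate buffer, pH 8. Samples were prepared in DMSO, with 1% DMSO in the final mix. Equine serum BChE was incubated with sample for 15 min at 25 °C. 10 mM DTNB stock was then added, followed by 14 mM S-butyrylthiocholine chloride stock. Absorbance at 412 nm was read for 30 min, and % inhibition was calculated relative to control.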

Test [2] can be described thus: Selectivity ratio of IC50 for Electrophorus electricus acetylcholinesterase to IC50 for equine serum butyrylcholinesterase.

Molecules are shown by their SMILES.

Chain of Cholinesterase (P81908 whole entry): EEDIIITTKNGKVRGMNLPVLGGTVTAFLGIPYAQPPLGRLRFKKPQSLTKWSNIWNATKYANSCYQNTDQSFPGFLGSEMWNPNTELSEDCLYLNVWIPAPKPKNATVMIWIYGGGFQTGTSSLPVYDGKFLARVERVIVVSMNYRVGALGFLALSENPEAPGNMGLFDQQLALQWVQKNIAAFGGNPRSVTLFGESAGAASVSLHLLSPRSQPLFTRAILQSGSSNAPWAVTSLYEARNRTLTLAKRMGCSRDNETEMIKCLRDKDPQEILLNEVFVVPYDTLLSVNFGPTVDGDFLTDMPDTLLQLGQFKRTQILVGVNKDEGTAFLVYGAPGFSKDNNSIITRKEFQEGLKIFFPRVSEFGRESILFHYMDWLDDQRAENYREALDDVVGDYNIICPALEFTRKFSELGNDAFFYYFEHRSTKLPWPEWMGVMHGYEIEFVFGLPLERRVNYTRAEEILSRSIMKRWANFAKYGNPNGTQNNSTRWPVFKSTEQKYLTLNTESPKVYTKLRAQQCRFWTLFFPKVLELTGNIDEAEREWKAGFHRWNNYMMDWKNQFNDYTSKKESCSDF
Chain of Acetylcholinesterase (O42275 whole entry): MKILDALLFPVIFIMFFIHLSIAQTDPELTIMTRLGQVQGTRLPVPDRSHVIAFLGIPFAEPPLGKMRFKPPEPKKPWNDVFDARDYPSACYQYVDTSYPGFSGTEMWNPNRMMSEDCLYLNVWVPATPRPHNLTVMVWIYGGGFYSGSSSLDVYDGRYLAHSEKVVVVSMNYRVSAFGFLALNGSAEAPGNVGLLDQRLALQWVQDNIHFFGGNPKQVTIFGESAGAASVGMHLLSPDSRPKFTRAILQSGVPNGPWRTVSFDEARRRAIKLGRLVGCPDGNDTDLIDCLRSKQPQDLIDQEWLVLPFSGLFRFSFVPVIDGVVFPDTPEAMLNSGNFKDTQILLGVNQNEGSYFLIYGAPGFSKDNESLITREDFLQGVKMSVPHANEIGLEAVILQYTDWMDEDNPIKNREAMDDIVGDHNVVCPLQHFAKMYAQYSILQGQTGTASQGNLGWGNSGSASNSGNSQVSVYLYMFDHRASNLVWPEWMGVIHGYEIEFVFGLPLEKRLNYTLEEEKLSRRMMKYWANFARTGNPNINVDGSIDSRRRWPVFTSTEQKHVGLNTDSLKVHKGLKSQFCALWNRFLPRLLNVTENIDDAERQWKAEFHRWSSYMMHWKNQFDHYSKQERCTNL

Turning to `Fc1ccc(C2=CSC3=NC4=C(CNC/C4=C\c4ccccc4)C(c4ccccc4)N23)cc1` (stereo not drawn), the Ratio IC50 in test [1] came to 0.39; in test [2] it was 2.57. Also, the values for the IC50 against Acetylcholinesterase and against Cholinesterase were 20.3 µM and 7.91 µM, respectively.
`COc1ccc(C2=CSC3=NC4=C(CNC/C4=C\c4ccc(Cl)cc4)C(c4ccc(Cl)cc4)N23)cc1` (stereo not drawn): the Ratio IC50 in test [1] worked out at 1.52; in test [2], 0.66. Besides, the results for the IC50 on Acetylcholinesterase and against Cholinesterase were 8.44 µM and 12.8 µM, respectively.
As for `COc1ccccc1/C=C1\CNCC2=C1N=C1SC=C(c3ccc(Cl)cc3)N1C2c1ccccc1OC` (stereo not drawn), the Ratio IC50 was 5.76 in test [1] and 0.17 in test [2]. For the same compound, the IC50 against Acetylcholinesterase is 5.08 µM; against Cholinesterase it was 29.3 µM.
For `Clc1ccc(/C=C2\CNCC3=C2N=C2SC=C(c4ccc(Cl)cc4)N2C3c2ccc(Cl)cc2)cc1` (stereo not drawn) the same measures were 5.11, 0.2, 5.37 µM and 27.4 µM.
For the compound `COc1ccc(C2=CSC3=NC4=C(CNC/C4=C\c4ccccc4OC)C(c4ccccc4OC)N23)cc1` (stereo not drawn), the Ratio IC50 in test [1] stood at 1.55; in test [2], 0.64. The IC50 against Acetylcholinesterase worked out at 12 µM; at Cholinesterase, 18.6 µM.
Take `Cc1ccc(/C=C2\CNCC3C2NC(=S)NC3c2ccc(C)cc2)cc1` (stereo not drawn): the IC50 against Acetylcholinesterase is 37.5 µM; on Cholinesterase, 6.27 µM.
Regarding `COc1ccccc1/C=C1\CNCC2C1NC(=S)NC2c1ccccc1OC` (stereo not drawn), the IC50 came to 0.8 µM against Acetylcholinesterase and 1.18 µM against Cholinesterase.
With `COc1ccccc1/C=C1\CNCC2=C1N=C1SC=C(c3ccccc3)N1C2c1ccccc1OC` (stereo not drawn), the results for the Ratio IC50 in test [1] and in test [2] were 0.97 and 1.03, respectively. The IC50 on Acetylcholinesterase amounted to 4.23 µM; at Cholinesterase, 4.1 µM.
On to `S=C1NC2/C(=C/c3ccc(Cl)cc3)CNCC2C(c2ccc(Cl)cc2)N1` (stereo not drawn), for which the IC50 against Acetylcholinesterase is 2.25 µM; against Cholinesterase, 6.26 µM.
In the case of `Fc1ccc(/C=C2\CNCC3=C2N=C2SC=C(c4ccc(Cl)cc4)N2C3c2ccc(F)cc2)cc1` (stereo not drawn), the Ratio IC50 in test [1] amounted to 2.16; in test [2], 0.46. In addition, the IC50 is 10.3 µM at Acetylcholinesterase and 22.2 µM at Cholinesterase.
For `C1=C(c2ccccc2)N2C(=NC3=C(CNC/C3=C\c3ccccc3)C2c2ccccc2)S1` (stereo not drawn), in that order: 1.19, 0.84, 1.47 µM and 1.74 µM.
In the case of `COc1ccc(C2=CSC3=NC4=C(CNC/C4=C\c4ccc(C)cc4)C(c4ccc(C)cc4)N23)cc1` (stereo not drawn), the values for the Ratio IC50 in test [1] and in test [2] were 1.01 and 0.99, respectively. Moreover, the IC50 is 10.4 µM at Acetylcholinesterase and 10.5 µM against Cholinesterase.
`Clc1ccccc1/C=C1\CNCC2=C1N=C1SC=C(c3ccccc3)N1C2c1ccccc1Cl` (stereo not drawn): the Ratio IC50 in test [1] came to 1.3; in test [2], 0.77. Besides, the IC50 is 2.05 µM at Acetylcholinesterase and 2.68 µM at Cholinesterase.
For the compound `S=C1NC2/C(=C/c3ccccc3Cl)CNCC2C(c2ccccc2Cl)N1` (stereo not drawn), the IC50 against Acetylcholinesterase was found to be 32.3 µM; at Cholinesterase, 2.91 µM.
`Fc1ccc(C2=CSC3=NC4=C(CNC/C4=C\c4ccccc4Cl)C(c4ccccc4Cl)N23)cc1` (stereo not drawn): the Ratio IC50 in test [1] is 1.3; in test [2], 0.76. The IC50 turned out to be 6.03 µM against Acetylcholinesterase and 4.63 µM at Cholinesterase.
With `Fc1ccc(C2=CSC3=NC4=C(CNC/C4=C\c4ccc(Cl)cc4)C(c4ccc(Cl)cc4)N23)cc1` (stereo not drawn), the results for the Ratio IC50 in test [1] and in test [2] were 2.75 and 0.36, respectively. In addition, the IC50 on Acetylcholinesterase turned out to be 5.73 µM; at Cholinesterase it was 15.8 µM.
For the compound `COc1ccc(C2=CSC3=NC4=C(CNC/C4=C\c4ccccc4Cl)C(c4ccccc4Cl)N23)cc1` (stereo not drawn), the Ratio IC50 in test [1] came to 1.58; in test [2], 0.63. Moreover, the figures for the IC50 against Acetylcholinesterase and on Cholinesterase were 7.97 µM and 12.6 µM, respectively.
As for `Cc1ccc(/C=C2\CNCC3=C2N=C2SC=C(c4ccccc4)N2C3c2ccc(C)cc2)cc1` (stereo not drawn), the Ratio IC50 in test [1] amounted to 3.21; in test [2], 0.31. Moreover, the IC50 against Acetylcholinesterase was found to be 0.53 µM; against Cholinesterase, 1.71 µM.
Take `COc1ccccc1/C=C1\CNCC2=C1N=C1SC=C(c3ccc(F)cc3)N1C2c1ccccc1OC` (stereo not drawn): the Ratio IC50 worked out at 1.59 in test [1] and 0.63 in test [2]. In addition, the IC50 was determined as 5.5 µM against Acetylcholinesterase and 8.75 µM against Cholinesterase.
Regarding `Fc1ccc(/C=C2\CNCC3C2NC(=S)NC3c2ccc(F)cc2)cc1` (stereo not drawn), the IC50 at Acetylcholinesterase came out at 37.2 µM; at Cholinesterase, 28.8 µM.
Turning to `Clc1ccc(/C=C2\CNCC3=C2N=C2SC=C(c4ccccc4)N2C3c2ccc(Cl)cc2)cc1` (stereo not drawn), the Ratio IC50 stood at 1.35 in test [1] and 0.74 in test [2]. Besides, the figures for the IC50 at Acetylcholinesterase and against Cholinesterase were 1.62 µM and 2.18 µM, respectively.
As for `Cc1ccc(/C=C2\CNCC3=C2N=C2SC=C(c4ccc(F)cc4)N2C3c2ccc(C)cc2)cc1` (stereo not drawn), the results for the Ratio IC50 in test [1] and in test [2] were 0.76 and 1.32, respectively. Further, the IC50 against Acetylcholinesterase turned out to be 6.47 µM; against Cholinesterase, 4.91 µM.
In the case of `Clc1ccc(C2=CSC3=NC4=C(CNC/C4=C\c4ccccc4Cl)C(c4ccccc4Cl)N23)cc1` (stereo not drawn), the values for the Ratio IC50 in test [1] and in test [2] were 1.47 and 0.68, respectively. The IC50 at Acetylcholinesterase stood at 5.2 µM; against Cholinesterase it was 7.65 µM.
Regarding `S=C1NC2/C(=C/c3ccccc3)CNCC2C(c2ccccc2)N1` (stereo not drawn), the results for the IC50 at Acetylcholinesterase and against Cholinesterase were 19.3 µM and 3.78 µM, respectively.
For the compound `Fc1ccc(/C=C2\CNCC3=C2N=C2SC=C(c4ccc(F)cc4)N2C3c2ccc(F)cc2)cc1` (stereo not drawn), the results for the Ratio IC50 in test [1] and in test [2] were 1.2 and 0.83, respectively. In addition, the IC50 against Acetylcholinesterase came out at 13.2 µM; against Cholinesterase it was 15.8 µM.
Consider `Fc1ccc(/C=C2\CNCC3=C2N=C2SC=C(c4ccccc4)N2C3c2ccc(F)cc2)cc1` (stereo not drawn), for which the Ratio IC50 in test [1] came to 0.98; in test [2], 1.02. Further, the results for the IC50 on Acetylcholinesterase and against Cholinesterase were 4.04 µM and 3.95 µM, respectively.
For `Cc1ccc(/C=C2\CNCC3=C2N=C2SC=C(c4ccc(Cl)cc4)N2C3c2ccc(C)cc2)cc1` (stereo not drawn), in that order: 1.5, 0.67, 21.7 µM and 32.6 µM.
For `COc1ccc(C2=CSC3=NC4=C(CNC/C4=C\c4ccccc4)C(c4ccccc4)N23)cc1` (stereo not drawn), in that order: 0.65, 1.52, 15.9 µM and 10.4 µM.
Consider `Clc1ccc(C2=CSC3=NC4=C(CNC/C4=C\c4ccccc4)C(c4ccccc4)N23)cc1` (stereo not drawn), for which the Ratio IC50 in test [1] is 1.86; in test [2], 0.54. The IC50 at Acetylcholinesterase came out at 23.9 µM; against Cholinesterase, 44.3 µM.
For `COc1ccc(C2=CSC3=NC4=C(CNC/C4=C\c4ccc(F)cc4)C(c4ccc(F)cc4)N23)cc1` (stereo not drawn), in that order: 1.18, 0.84, 22.4 µM and 26.5 µM.

As usually defined, the IC50 is the concentration that gives 50% inhibition.

(Values after ChEMBL document CHEMBL3102751, “Cholinesterase inhibitory activity versus aromatic core multiplicity: a facile green synthesis and molecular docking study of novel piperidone embedded thiazolopyrimidines” (Bioorg Med Chem, 2014).)
